Measured values published in ChEMBL document CHEMBL1921792, “Synthesis and anticonvulsant activity of trans- and cis-2-(2,6-dimethylphenoxy)-N-(2- or 4-hydroxycyclohexyl)acetamides and their amine analogs” (Bioorg Med Chem, 2011).
The source made the active and inactive calls.

Key:
[1] = tested on: Rattus norvegicus; test: Neurotoxicity in rat assessed as neurological deficit at 30 mg/kg, po after 4 hrs by rotarod test; format: toxicity, organism-based; set-up: dose 30 mg/kg, route oral; conditions: in vivo
Summary of the method: (§1)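 Rats given the compound, suspended in 0.5% methylcellulose, by the stated route and dose. Neurological deficit was recorded at the listed times as ataxia and loss of placing response and muscle tone. Reported as number of rats showing toxicity/number tested.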

[2] = tested on: Mus musculus; test: Anticonvulsant activity in mouse assessed as protection against maximal electric shock-induced seizures at 3 mg/kg, ip after 0.5 hrs; format: functional, organism-based; set-up: dose 3 mg/kg
[3] = tested on: Rattus norvegicus; test: Anticonvulsant activity in rat assessed as protection against maximal electric shock-induced seizures at 30 mg/kg, ip after 4 hrs; format: functional, organism-based; set-up: dose 30 mg/kg
Summary of the method: (§2)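 Time-to-peak-effect assay: MES protection read at 0.25–4 h after dosing. Mice ip (60–130 mg/kg), rats po (15 or 30 mg/kg) or ip (30 mg/kg). Groups of 4–8; result is protected/tested.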

[4] = tested on: Rattus norvegicus; test: Anticonvulsant activity in rat assessed as protection against maximal electric shock-induced seizures at 30 mg/kg, ip after 0.5 hrs; format: functional, organism-based; set-up: dose 30 mg/kg; summary of the method: as §2
[5] = tested on: Mus musculus; test: Anticonvulsant activity in mouse assessed as protection against maximal electric shock-induced seizures at 30 mg/kg, ip after 0.5 hrs; format: functional, organism-based; set-up: dose 30 mg/kg
Summary of the method: (§3)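 Phase I maximal electroshock screen in mice. Compound given ip as a suspension in 0.5% methylcellulose at 30, 100 or 300 mg/kg, tested at 30 min and 4 h. Small groups (1–8); result is number protected/number tested.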

[6] = tested on: Mus musculus; test: Neurotoxicity in mouse assessed as inability to maintain equilibrium on rotarod at 30 mg/kg, ip after 4 hrs by rotarod test; format: toxicity, organism-based; set-up: dose 30 mg/kg, route intraperitoneal; conditions: in vivo
Summary of the method: (§4)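 Drug given ip to mice as a suspension in 0.5% methylcellulose. At the stated time after dosing, each mouse was placed on a 1 inch knurled rod turning at 6 rpm. Neurotoxicity = inability to stay balanced at least 1 min in each of three trials. Scored as animals toxic/animals tested in small groups.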

[7] = tested on: Rattus norvegicus; test: Anticonvulsant activity in rat assessed as protection against maximal electric shock-induced seizures at 30 mg/kg, ip after 0.25 hrs; format: functional, organism-based; set-up: dose 30 mg/kg; summary of the method: as §2
[8] = tested on: Rattus norvegicus; test: Anticonvulsant activity in po dosed rat assessed as protection against maximal electric shock-induced seizures; format: functional
[9] = tested on: Rattus norvegicus; test: Anticonvulsant activity in ip dosed rat assessed as time to show peak effect of protection against maximal electric shock-induced seizures; format: functional; summary of the method: as §2
[10] = tested on: Mus musculus; test: Neurotoxicity in mouse assessed as inability to maintain equilibrium on rotarod at 300 mg/kg, ip after 0.5 hrs by rotarod test; format: toxicity, organism-based; set-up: dose 300 mg/kg, route intraperitoneal; conditions: in vivo; summary of the method: as §4
[11] = tested on: Rattus norvegicus; test: Neurotoxicity in rat assessed as neurological deficit at 30 mg/kg, po after 0.25 hrs […]; format: toxicity, organism-based; set-up: dose 30 mg/kg, route oral; conditions: in vivo; summary of the method: as §1
[12] = tested on: Rattus norvegicus; test: Neurotoxicity in rat assessed as neurological deficit at 30 mg/kg, ip after 4 hrs; format: toxicity, organism-based; set-up: dose 30 mg/kg, route intraperitoneal; conditions: in vivo; summary of the method: as §1
[13] = Neurotoxicity in ip dosed mouse assessed as inability to maintain equilibrium on rotarod by rotarod test; format: toxicity, organism-based; conditions: in vivo
Summary of the method: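 Mice dosed ip with a suspension in 0.5% methylcellulose, then placed on a 1 inch knurled plastic rod rotating at 6 rpm. Toxicity = failure to keep equilibrium for at least 1 min in each of three trials.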

[14] = tested on: Rattus norvegicus; test: Neurotoxicity in rat assessed as neurological deficit at 30 mg/kg, po after 1 hr […]; format: toxicity, organism-based; set-up: dose 30 mg/kg, route oral; conditions: in vivo; summary of the method: as §1
[15] = tested on: Mus musculus; test: Anticonvulsant activity against […] in mouse assessed as increase in tonic threshold at 8 mg/kg, ip by threshold tonic extension test; format: functional, organism-based; set-up: dose 8 mg/kg
Summary of the method: (§5)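 Threshold tonic extension test in mice. The compound was given ip, then pentylenetetrazol was infused until the first twitch and the first clonus. PTZ dose was calculated from the infusion speed. Mean of 8 animals ± S.E.M.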

[16] = tested on: Rattus norvegicus; test: Anticonvulsant activity in rat assessed as protection against maximal electric shock-induced seizures at 30 mg/kg, ip after 1 hr; format: functional, organism-based; set-up: dose 30 mg/kg; summary of the method: as §2
[17] = tested on: Mus musculus; test: Neurotoxicity in mouse assessed as inability to maintain equilibrium on rotarod at 10 mg/kg, ip after 0.5 hrs by rotarod test; format: toxicity, organism-based; set-up: dose 10 mg/kg, route intraperitoneal; conditions: in vivo
[18] = tested on: Rattus norvegicus; test: Neurotoxicity in rat assessed as neurological deficit at 30 mg/kg, ip after 1 hr; format: toxicity, organism-based; set-up: dose 30 mg/kg, route intraperitoneal; conditions: in vivo; summary of the method: as §1
[19] = tested on: Mus musculus; test: Anticonvulsant activity in ip dosed mouse assessed as protection against maximal electric shock-induced seizures; format: functional; conditions: Mus musculus, ip; read-out: ED50
[20] = tested on: Mus musculus; test: Anticonvulsant activity against subcutaneous pentylenetetrazole-induced seizures in mouse at 100 mg/kg, ip after 0.5 hrs; format: functional, organism-based; set-up: dose 100 mg/kg
Summary of the method: (§6)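 Phase I screen in mice. Compound given ip as a suspension in 0.5% methylcellulose, read at 30 min and 4 h. Pentylenetetrazole 85 mg/kg in 0.9% NaCl was injected sc into the posterior midline and animals watched ≥30 min. Protection meant no clonic spasm lasting ≥5 s. Groups of 1–8 animals; result is protected/tested.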

[21] = species: Rattus norvegicus; test: Protective index, ratio of TD50 for neurotoxicity in rat to ED50 for inhibition of maximal electroshock-induced seizures in rat; format: functional
[22] = species: Mus musculus; test: Protective index, ratio of TD50 for neurotoxicity in mouse to ED50 for inhibition of maximal electroshock-induced seizures in mouse; format: functional
[23] = tested on: Mus musculus; test: Anticonvulsant activity in mouse assessed as protection against maximal electric shock-induced seizures at 30 mg/kg, ip after 4 hrs; format: functional, organism-based; set-up: dose 30 mg/kg; summary of the method: as §3
[24] = Neurotoxicity in po dosed rat assessed as neurological deficit […]; format: toxicity, organism-based; conditions: in vivo
Summary of the method: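 Rats dosed orally with a suspension in 0.5% methylcellulose. Neurological deficit judged by ataxia and loss of placing response and muscle tone.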

[25] = tested on: Mus musculus; test: Anticonvulsant activity against […] in mouse assessed as increase in tonic threshold at 28 mg/kg, ip by threshold tonic extension test; format: functional, organism-based; set-up: dose 28 mg/kg; summary of the method: as §5
[26] = tested on: Mus musculus; test: Anticonvulsant activity against subcutaneous pentylenetetrazole-induced seizures in mouse at 30 mg/kg, ip after 4 hrs; format: functional, organism-based; set-up: dose 30 mg/kg; summary of the method: as §6
[27] = tested on: Mus musculus; test: Anticonvulsant activity against subcutaneous pentylenetetrazole-induced seizures in mouse at 30 mg/kg, ip after 0.5 hrs; format: functional, organism-based; set-up: dose 30 mg/kg; summary of the method: as §6
[28] = tested on: Rattus norvegicus; test: Neurotoxicity in rat assessed as neurological deficit at 30 mg/kg, po after 2 hrs […]; format: toxicity, organism-based; set-up: dose 30 mg/kg, route oral; conditions: in vivo; summary of the method: as §1
[29] = tested on: Mus musculus; test: Neurotoxicity in mouse assessed as inability to maintain equilibrium on rotarod at 100 mg/kg, ip after 0.5 hrs by rotarod test; format: toxicity, organism-based; set-up: dose 100 mg/kg, route intraperitoneal; conditions: in vivo; summary of the method: as §4
[30] = tested on: Rattus norvegicus; test: Neurotoxicity in rat assessed as neurological deficit at 30 mg/kg, ip after 2 hrs; format: toxicity, organism-based; set-up: dose 30 mg/kg, route intraperitoneal; conditions: in vivo; summary of the method: as §1
[31] = tested on: Mus musculus; test: Neurotoxicity in mouse assessed as inability to maintain equilibrium on rotarod at 3 mg/kg, ip after 0.5 hrs by rotarod test; format: toxicity, organism-based; set-up: dose 3 mg/kg, route intraperitoneal; conditions: in vivo
[32] = tested on: Mus musculus; test: Neurotoxicity in mouse assessed as inability to maintain equilibrium on rotarod at 30 mg/kg, ip after 0.5 hrs by rotarod test; format: toxicity, organism-based; set-up: dose 30 mg/kg, route intraperitoneal; conditions: in vivo; summary of the method: as §4
[33] = tested on: Rattus norvegicus; test: Neurotoxicity in rat assessed as neurological deficit at 30 mg/kg, po after 0.5 hrs […]; format: toxicity, organism-based; set-up: dose 30 mg/kg, route oral; conditions: in vivo; summary of the method: as §1
[34] = tested on: Rattus norvegicus; test: Anticonvulsant activity in rat assessed as protection against maximal electric shock-induced seizures at 30 mg/kg, po after 4 hrs; format: functional, organism-based; set-up: dose 30 mg/kg
Summary of the method: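 MES test in rats dosed orally at 30 mg/kg as a suspension in 0.5% methylcellulose, read at 0.25–4 h. Four rats per time point; result is protected/tested.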

[35] = tested on: Rattus norvegicus; test: Anticonvulsant activity in rat assessed as protection against maximal electric shock-induced seizures at 30 mg/kg, ip after 2 hrs; format: functional, organism-based; set-up: dose 30 mg/kg; summary of the method: as §2

In the case of `Cc1cccc(C)c1OCCNC1CCCCC1O` (racemic), the Activity [1] is reported as “Non-toxic”, the Activity [2] is reported as “inactive” and the Activity [3] is reported as “inactive”. The Activity [4] was “Active”, the Activity [5] was “Active” and the Activity [6] was “Non-toxic”. The Activity [7] was “Active”, the ED50 [8] was 26.2 mg/kg and the Time [9] was 0.25 h. For the same molecule, the Activity [10] was “Toxic”, the Activity [11] was “Non-toxic” and the Activity [12] was “Non-toxic”. The TD50 [13] was 28.4 mg/kg, the Activity [14] was “Non-toxic” and the Activity [15] was “inactive”. The Activity [16] was “Active”, the Activity [17] was “Non-toxic” and the Activity [18] was “Non-toxic”. The ED50 [19] was 7.73 mg/kg, the Activity [20] was “inactive” and the “Ratio TD50/ED50” value [21] was greater than 19.06. For the same molecule, the “Ratio TD50/ED50” value [22] was 3.9, the Activity [23] was “inactive” and the TD50 [24] was greater than 500 mg/kg. The Activity [25] was “inactive”, the Activity [26] was “inactive” and the Activity [27] was “inactive”. The Activity [28] was “Non-toxic”, the Activity [29] was “Toxic” and the Activity [30] was “Non-toxic”. For the same molecule, the Activity [31] was “Non-toxic”, the Activity [32] was “Toxic” and the Activity [33] was “Non-toxic”. For the same molecule, the Activity [34] was “inactive” and the Activity [35] was “inactive”.
